Screening data as filed in PubChem.
CHRM4 antagonist: blocks acetylcholine activation of human M4 receptor; 0.73% of 360,000 active; P08173; inhibition, % at 3 µM; CHO-hM4 cells, ACh EC80, Fluo-8 calcium fluorescence;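 active = inhibition above its plate's cutoff, the mean inhibition of sample wells plus 3 SD, cut at about 27% in these data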;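 also: 0% = acetylcholine EC80 with DMSO and 100% = DMSO without agonist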
M5 antag: blocks acetylcholine activation of human M5 receptor. P08912. CHO-hM5 cells, Fluo-8 calcium fluorescence, ACh EC80. 0.59% of 360,000 active. inhibition, % at 3 µM;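 active = inhibition above a per-plate cutoff, the mean of that plate's test compounds plus 3 SD, cut at about 27% in these data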;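 also: 0% = acetylcholine EC80 with DMSO and 100% = DMSO without agonist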
Target sequence (P08912 whole entry, looked up): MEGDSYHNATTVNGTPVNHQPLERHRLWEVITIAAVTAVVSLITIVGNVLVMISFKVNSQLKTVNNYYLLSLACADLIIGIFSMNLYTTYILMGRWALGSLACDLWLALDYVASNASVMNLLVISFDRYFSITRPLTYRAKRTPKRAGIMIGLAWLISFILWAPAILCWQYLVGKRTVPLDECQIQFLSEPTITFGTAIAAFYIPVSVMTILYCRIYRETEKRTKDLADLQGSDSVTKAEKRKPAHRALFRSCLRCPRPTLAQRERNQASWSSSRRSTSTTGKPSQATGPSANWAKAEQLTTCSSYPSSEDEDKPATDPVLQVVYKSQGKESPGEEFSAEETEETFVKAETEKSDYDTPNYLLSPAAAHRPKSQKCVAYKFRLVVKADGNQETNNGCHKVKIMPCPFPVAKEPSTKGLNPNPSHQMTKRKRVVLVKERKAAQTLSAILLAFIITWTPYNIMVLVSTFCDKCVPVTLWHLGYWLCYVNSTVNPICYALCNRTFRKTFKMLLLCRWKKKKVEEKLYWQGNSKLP
M5 PAM: potentiates acetylcholine response at human M5 receptor; CHO-K1 hM5, Fluo-8 calcium, ACh EC20 PAM; 0% = ACh EC20, 100% = ACh EC100; activation, % at 3 µM; 0.3% of 360,000 active; AID 624038;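 active = activation above the run cutoff, the mean activation of all test compounds plus 3 SD, cut at about 18% in these data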
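Measured by: Fluo-8 calcium fluorescence; material: human M5 receptor in CHO-K1 cells; schedule: Post-acetylcholine fluorescence recording 140 s; benchmarks: low control EC20 acetylcholine (0%), high control EC100 acetylcholine (100%); read-out: Max/basal fluorescence ratio as % of EC20–EC100 ACh window; compound: single dose, 3 µM nominal final test concentration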
CHRM4 PAM: potentiates acetylcholine response at human M4 receptor | P08173 | activation, % at 3 µM | CHO-K1 hM4/Gqi5, Fluo-8 calcium fluorescence, ACh EC20; 0% = ACh EC20, 100% = maximal ACh | 0.4% of 360,000 active;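 active = activation above its plate's cutoff, the mean activation of sample wells plus 3 SD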
CHRM5 agonist: agonists of human muscarinic M5 receptor (CHRM5); P08912; CHO-K1 hM5 cells, Fluo-8 calcium fluorescence; 0% DMSO wells, 100% maximal acetylcholine response; activation, % at 3 µM; 0.19% of 360,000 active; AID 624037;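 active = activation above the run's mean over test compounds plus 3 SD, cut at about 23% in these data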;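 also: signal is peak over basal fluorescence ratio across the kinetic read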
CHRM4 agonist: agonists of human muscarinic M4 receptor (CHRM4) | P08173 | CHO-K1 hM4/Gqi5, Fluo-8 calcium fluorescence; vehicle 0%, full acetylcholine response 100% | activation, % at 3 µM | 0.14% of 360,000 active | AID 624127;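 active = activation above the run mean over all test wells plus 3 SD, cut at about 32% in these data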;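 also: peak over basal fluorescence ratio per well then scaled between controls; 0% = DMSO wells and 100% = acetylcholine at EC100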
An asterisk follows results filed as active; + = active, no number. Shown are actives, neighbours in structure and some others; about 1.8% of the full set was active somewhere.

SMILES	CHRM4 antagonist	M5 antag	M5 PAM	CHRM4 PAM	CHRM5 agonist	CHRM4 agonist
CCN1/C(=C/C=C/c2oc3ccc(-c4ccccc4)cc3[n+]2CC)Oc2ccc(-c3ccccc3)cc21	99*	102*	-34	-3	+	+
CCN(CC)CCNC(=O)c1ccc(NC(=O)Cc2ccccc2F)cc1	-6	-5	7	8	-11	0
O=S(=O)(Nc1nc2ccccc2[nH]1)c1ccc2ccccc2c1	70*	39*	-16	-33	-7	2
COc1cccc(NC(=O)c2nc3nc(C)cc(C(F)F)n3n2)c1	-21	3	-5	8	0	1
COc1cccc(CNC(=O)[C@@H]2CCCN2C(=O)[C@@H]2CCCN2C(=O)c2cccc3ccccc23)c1	12	3	-13	-7	1	6
Cc1ccc(Nc2nc(N)nc(CSC(=S)N3CCOCC3)n2)cc1	-5	0	0	-2	0	0
Cc1cc(C)n2nc(-c3ccc(Br)cc3)cc2n1	1	-1	0	18*	-2	2
Cc1ccsc1C(=O)NCC(C)(C)N1CCOCC1	1	-10	22*	5	-8	0
CCC(C)Sc1ccc(-c2nc3ccc(C)cn3c2NCc2ccccc2)cc1OC (centres undefined)	44*	24	-38	-5	-7	10
Cc1cc(C(=O)NC2CCCc3c2cnn3-c2ccc(C(C)(C)C)cc2)nn1C (centres undefined)	20	35*	-16	-9	-1	12
Cc1nc(COC(=O)c2c(C)nn(-c3ccccc3)c2C)cs1	-3	1	-5	3	-7	2
Cn1nc(CC(=O)Nc2ccc3c(c2)OCCO3)c2ccccc2c1=O	16	32*	-8	3	6	8
CCOC(=O)C1=C(Cc2ccc(Cl)cc2)C(=O)c2ccccc2C1=O	35*	18	2	-5	12	14
COc1cc2c3c(c1)C(C)=CC(C)(C)N3C(=O)C2=O	3	8	-5	3	36*	0
COc1ccc([N+](=O)[O-])cc1NC(=S)NC(NC(=O)C(c1ccccc1)c1ccccc1)C(Cl)(Cl)Cl (centres undefined)	27*	18	-10	-5	0	5
CC(C)CSCC1OC(n2cnc3c(N)nccc32)C(O)C1O (centres undefined)	-4	5	-4	7	0	0
Cc1ccnc(SCC(=O)Nc2sc3c(c2C#N)CCCC3)n1	26	30*	-16	-11	2	13
Cc1n[nH]c2c([N+](=O)[O-])c(=O)[nH]c(=O)n12	-1	0	5	0	4	1
Cc1c(Cl)sn(-c2ccc(Cl)cc2)c1=O	38*	11	-8	-4	0	4
Cc1nc(S(=O)(=O)N2CCN(C3c4ccccc4-c4ccccc43)CC2)cn1C	-12	-11	4	-4	-6	6
CC(O)(C#CCN1CCCCCC1)c1ccccc1 (centres undefined)	23	26	-16	-20	-6	15
C=CCCC(=O)N1C[C@H]2CON(C)[C@H]2C[C@H]1c1cccc(N2CCOCC2)c1	-2	2	-5	-1	2	0
CC(C)(C#CC(O)(c1ccccc1)c1ccccc1)N1CCCC1	79*	69*	-16	-26	-11	0
O=C(COc1ccc(-c2ccccc2)cc1)NNC(=O)Nc1ccc(F)cc1F	8	19	43*	0	3	0
Cc1ccc(N/C(SCc2ccccc2C)=C(/C#N)C(=O)NCc2ccco2)cc1C	27*	4	-10	-21	-4	0
SMILES	CHRM4 antagonist	M5 antag	M5 PAM	CHRM4 PAM	CHRM5 agonist	CHRM4 agonist
COc1ccc(C(CNC(=O)c2cc3ccccc3cc2OC)N2CCCC2)cc1 (centres undefined)	-13	-2	20*	27	-1	9
Cc1ccc2nc(-c3ccc(N)cc3)sc2c1	2	-2	6	13*	2	1
O=C(NCc1ccccc1)C(CCc1ccccc1)n1c(=O)c(-c2ccccc2)nc2ccccc21 (centres undefined)	5	-15	20*	4	1	4
CC1CCN(C(C)C(=O)Nc2ccc(S(=O)(=O)N3CCCC3)cc2)CC1 (centres undefined)	78*	14	-38	-16	-10	2
O=C(c1ccco1)N1CCN(C(=O)C2CC(=O)N(c3ccc(Cl)cc3)C2)CC1 (centres undefined)	11	9	-4	-6	-2	0
CC(C)n1nc(Cc2cccc3ccccc23)c(C#N)c1N	-4	7	0	8	-2	1
CC1Sc2ccc(S(=O)(=O)N3CCC(C(=O)NCc4ccccc4)CC3)cc2NC1=O (centres undefined)	-3	2	2	-11	-3	5
CCc1nc2ccc(C(=O)Nc3cccc(OCC(=O)N(C)C)c3)cn2c1N(C)Cc1cc2ccccc2s1	34*	33*	-22	-12	-2	15
O=C(CN1C(=O)CCC1=O)Nc1ccc(Br)cc1	-15	-5	-10	3	-5	0
Nc1nc(-c2ccccn2)nc(N)c1Cc1c(F)cccc1Cl	-4	-3	19*	10	5	1
Cc1nc2ccccc2cc1OCc1ccccc1	6	24	-14	-10	2	6
CCCCc1nc(Cl)c(CO)n1Cc1ccc(-c2ccccc2-c2nnn[nH]2)cc1	-6	2	-14	2	33*	0
O=C(CNc1ccc(C(F)(F)F)cc1)Nc1cccc(S(=O)(=O)N2CCCCC2)c1	11	12	-7	-6	4	16
CCCn1cnc2c(=O)oc3ccccc3c21	-2	-2	30*	8	-1	0
CC(C)CC(=O)Nc1ccc(S(=O)(=O)N2CCCC2)cc1	9	28*	-3	-6	-5	1
CCN(CCO)C(=O)c1ccc2nc(Cc3cccc(Cl)c3)oc2c1	5	0	-4	-4	3	0
COc1ccc([C@H]2CC(=O)C=C(c3ccccc3OC)C2)cc1OC	9	7	-10	-1	1	9
CCN(CC)CCn1c(NCc2ccco2)nc2ccccc21	8	3	-3	-4	-5	0
O[Si](CCCN1CCCCC1)(c1ccc(F)cc1)C1CCCCC1 (centres undefined)	90*	74*	-18	-19	1	5
CN(CC(=O)Nc1ccc(C#N)cc1)Cc1ccc(Cl)cc1	8	14	-12	-14	-1	3
CCC(C)Sc1cccc(-c2nc3cnccn3c2NC2CCCCC2)c1 (centres undefined)	26*	7	4	-11	4	-2
